# Measured values reported in the RNAGym collection of RNA variant scans (doi:10.1126/science.aae0568).
# This sample holds only a part of the variants without activity.
# B1: tRNA (parent)
# chain: GUUCCGUUGGCGUAAUGGUAACGCGUCUCCCUCCUAAGGAGAAGACUGCGGGUUCGAGUCCCGUACGGAACG
# Variants of: B1
# Experiment: yeast fitness relative to wild type (ratio to wild type); higher = fitter; tRNA-Arg(CCU), competitive growth, 37 C, YPD
# Outline: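 Start and end populations of a pooled competition were compared by 100-nucleotide paired-end sequencing of gene amplicons. The Saccharomyces cerevisiae strains carried tRNA-Arg(CCU) gene variants at the native genomic locus, synthesised with a 3% per-site mutation rate at 69 sites, and competed in YPD at 37°C for 24 hours in six parallel replicates. Darwinian fitness relative to wild type was based on the change in genotype frequencies. Genotypes required ≥ 100 starting reads, and estimates < 0.5 were set to 0.5.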
row,Variant,yeast fitness
1,C5G C27G A65C A70C,0.552
2,G6C U7G G17C,0.525
3,U7A G10C U26C C27G U32A,≤ 0.5
4,C30A C60U,0.727
5,U3G C5U U32A C33U,0.595
6,U19A C33A C34U A36C,≤ 0.5
7,A15C C22U A42U U47A,0.511
8,A42G C62G,0.848
9,A14U U26A A45U U53C,0.597
10,U2A U13A A14C C33U G52C,≤ 0.5
11,G17A C34A C66A,≤ 0.5
12,U16G U35A G51C C61U,≤ 0.5
13,G10C C29A C46U C60G,≤ 0.5
14,A14U C30G C55U,≤ 0.5
15,C24G G25A C31G U64C,0.75
16,G9C A21C A57G,≤ 0.5
17,G18A C31U G58A,0.643
18,U54C C55G,0.654
19,U19C G67A,1
20,G23C C27G U35G C62A,0.59
21,C5G U13G C27U G41A,0.541
22,G12A U19C A42U G48C C55U,0.593
23,U7G G25A,0.799
24,A43U A70G,0.937

row,Variant,yeast fitness
1,G48C U54C,0.973
2,U8G G52C G67A,≤ 0.5
3,U3C G10A A40C C55G,≤ 0.5
4,G44A G63A G67C,≤ 0.5
5,U2C C24G A42U,≤ 0.5
6,U7G C11U C60A,≤ 0.5
7,C62U G68C,0.812
8,G23C C24U A36G A57U G63A,≤ 0.5
9,C11G A14G G18C A20U C33U C62U G63A,≤ 0.5
10,G9A A20G A42C G52C U54A,≤ 0.5
11,A21C C34G C60A,≤ 0.5
12,G9A U13C C29G,≤ 0.5
13,U3A G17C G38A,0.557
14,C31G,0.939
15,C4U U16A G23A A36G C49G C61A,≤ 0.5
16,C24A C31A C55A,≤ 0.5
17,A37G A45C,0.78
18,U2C C60A,0.66
19,U7A G23A C60A,≤ 0.5
20,U19C A45C,0.861
21,U28A C34U C61U,0.554
22,A21C C49U A69U,0.61
23,A42G G52C A65U,≤ 0.5
24,U32G C33G A65U,≤ 0.5

row,Variant,yeast fitness
1,U13C C24U,1.01
2,G9C G10C G18C C33U G44C C46U C62U,0.599
3,U26C A70C,0.797
4,U2A A42U,0.864
5,C5U A21G A42U G50C,≤ 0.5
6,C5G A36U U54C,≤ 0.5
7,U13G G58C C62U A70U,≤ 0.5
8,A43C U47A G58C U64C,≤ 0.5
9,A15U A36G G51C C55G,≤ 0.5
10,C5A U7C C31U,0.605
11,U2A C22G G25C C61G,0.703
12,U19A U26A C66A,0.585
13,C24G U47A C55G,0.847
14,A37C G38C U54C C61U,0.678
15,U3A A57G A69U,0.983
16,G38C A45U C66U,≤ 0.5
17,G39A C49A G52A G63A A70C,≤ 0.5
18,C24U C33G C34U C62U,≤ 0.5
19,C11U A45U U53C,0.66
20,A36U C46G,0.655
21,C11U U32C,0.933
22,U3C C24A C55A,≤ 0.5
23,C30G A40C C55G,0.624
24,U32G A40U U64G,0.543

row,Variant,yeast fitness
1,U2G U28G U59A,≤ 0.5
2,C27A C29U C49U,≤ 0.5
3,C5A A14U G52A,0.603
4,U28A G52A,0.705
5,A14G A21U G68C,≤ 0.5
6,U13G A14C A40C A42U,≤ 0.5
7,C31U G50C,0.955
8,A42G C60A,0.512
9,C4A G18A G44C C46U C49U G67A A70U,≤ 0.5
10,A15G C61G,0.698
11,U8C C49U,0.903
12,C49A U54A,0.538
13,U13C A36G A40C,0.61
14,C55A A57C,0.597
15,C34U A65C,0.884
16,G25A C27U U53C A70G,≤ 0.5
17,C11U U59A C66G,≤ 0.5
18,C22G G50U,0.873
19,G12A A21U C55G C60A C61G C66G,≤ 0.5
20,G23U G63A,0.609
21,C5U G10C C33U C46G,≤ 0.5
22,U7A C24U C33A G50A A65C,≤ 0.5
23,G10C G51A G63A,≤ 0.5
24,C5G U26C,0.803

row,Variant,yeast fitness
1,C5A C11G A21U G44C A57U,≤ 0.5
2,U28A G44C,0.813
3,A36G C46G G63A,0.652
4,U7C G25A G41A A42C G50C A70G,0.569
5,A15U C27U G48C A69G A70U,≤ 0.5
6,G18A C29U C31A A65G,≤ 0.5
7,C4U C24A U47G,≤ 0.5
8,C27A C61U,0.891
9,G6A G9C C11G G48C U59A,≤ 0.5
10,U13C C46U G48A,0.732
11,U7A G10A C33A A36C G67C,≤ 0.5
12,G9A C24U U53A C66U,0.529
13,C22G C30A A42C G58A,≤ 0.5
14,A14C C61U,0.626
15,G10A A20U C30U G56A A65G C66A G68C,≤ 0.5
16,C4G U7G,0.642
17,U13C C27U A37C,≤ 0.5
18,C11U C27A G48A U53A C61U,≤ 0.5
19,A20C U26A C34G A36G C46G,≤ 0.5
20,C22A G41C U53C,0.656
21,A57G A65U,0.699
22,C30U G38C C55A G67A,≤ 0.5
23,C30A C62U A70U,0.709
24,C4A C11A A57G,≤ 0.5

row,Variant,yeast fitness
1,A43U A65U,0.883
2,G9A U13A U32A,0.839
3,A15C U19C A21G C34U U53C,≤ 0.5
4,U8A A21U C55A,≤ 0.5
5,U2C C31G,1.04
6,C22U C31U,0.94
7,U16C C29G C49U,0.535
8,C61U A65C G67A G68A,≤ 0.5
9,G41A G52C,0.542
10,U13A A15C C33G G52A,≤ 0.5
11,C11G C30U U54A,≤ 0.5
12,C24A C29A G44A C46G,0.583
13,U8C C29A C34G A36G A40C U47A,≤ 0.5
14,U8A A15G G50C C55U C60G A69G,≤ 0.5
15,C11U C22G A69C,0.653
16,C30A C46U G52C,0.568
17,C22U U54A C55U G63A,0.54
18,C11G A45C U47C C61U A69G,≤ 0.5
19,U26A U54G,0.531
20,A14U A42C U54A G67C A69U,≤ 0.5
21,C22A C33G A43C C55A C62U,≤ 0.5
22,G41A G50A,0.807
23,G44C U54A,0.667
24,A37U G56C A57U,≤ 0.5

row,Variant,yeast fitness
1,U8C U16C A70U,0.577
2,G6A C22G C62G,≤ 0.5
3,G23A C31U C33G,0.523
4,C27G C34A C46G C55A,≤ 0.5
5,G23A C33G A43G A69C,≤ 0.5
6,U28G G38A A40G G56A C62U,≤ 0.5
7,C29G A69U,0.771
8,G10A A70C,0.856
9,G12A U16A A40G A57C C60A C62U,0.69
10,G25A C55U A69C,0.639
11,C5G A15C C46U U53G A57C,0.588
12,A21G C22U C55U,0.567
13,C29U U35C C61G,0.672
14,C22G G23C G50C C55A C60A,≤ 0.5
15,A15G A21C C24G A40U C49U,≤ 0.5
16,C27U C33U C60G,0.628
17,G17A C30G G48A U53C,≤ 0.5
18,A21U C30A U35C A40G,≤ 0.5
19,C24G G41A G51A,≤ 0.5
20,G12C C27A,0.814
21,C5G C30U,0.799
22,U28G C30G C49U U64C,≤ 0.5
23,A37C G63C,0.663
